From PubChem BioAssay
Hits are enriched below; roughly 2.3% of the tested compounds scored in any of these assays.
HNF4A DNA FP: change in binding of human HNF4 alpha to DNA. activity change, % at 10 µM. 360,000 tested, 0.3% active. HNF4a-FITC DNA binding, fluorescence polarization, 1 h. P41235; in the data active means activity change above about 30%, passing the limit was not always enough
TPT1 inh: inhibitors of Candida albicans tRNA 2'-phosphotransferase TPT1; recombinant caTPT1, FP RNA substrate dephosphorylation; inhibition, % at 5 µM; 300,000 tested, 0.81% active;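 active means inhibition above the mean of all tested compounds plus 3 SD, set per screening campaign, cut at about 24% in these data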;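 further: plate controls were DMSO alone for no effect and ferristatin control at 100 nM for full effect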
Myeloid diff 2: myeloid differentiation induction. ER-HoxA9 myeloid progenitors, lysozyme-GFP differentiation, flow cytometry. calls only at 10 µM. 360,000 tested, 1% active;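 active means normalized GFP-positive differentiation at or above the plate's own cutoff, the solvent-only control mean plus 3 SD; inconclusive means no clear call, values can overlap the other calls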;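 further: cells exposed to compound for four days before flow analysis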
CSN deneddyl inh: blocks human CSN-mediated cullin deneddylation; Q92905; Purified CSN, SCF-Nedd8-OG deneddylation, fluorescence polarization; inhibition, % at 12.5 µM; 360,000 tested, 0.38% active;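 active means pattern-corrected inhibition above about 35%, with an unprinted fluorescence ratio check between 0.5 and 1.5, limit read from the data, passing the limit was not always enough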;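 further: 0% = enzyme with substrate and 100% = substrate without enzyme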
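Detection – fluorescence polarization · System – HEK293T-derived human Csn5 enzyme · Controls – substrate-only high control, full reaction low control · Timing – 90 min, room temperature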
Rpn11 inh: Rpn11 (human) deubiquitinase inhibition; O00487; human 26S proteasome, Ub4-pepOG fluorescence polarization; 20S core pre-blocked with epoxomicin; inhibition, % at 20 µM; 360,000 tested, 0.59% active; AID 588493;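 active means inhibition at 20 µM, scaled to each plate's controls, above about 33%, limit read from the data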
Rpn11 confirm: Rpn11 inhibition confirmation, single concentration | AID 602318 | 1,900 tested, 29% active | purified human 26S proteasome, Ub4-pepOG fluorescence polarization; proteasome pretreated with epoxomicin | shares compounds with Rpn11 inh | inhibition, % at 20 µM
MMP-2 counter: MMP-2 (human) inhibition counter-screen; shares compounds with Rpn11 inh; recombinant MMP-2, FRET peptide cleavage fluorescence; inhibition, % at 20 µM; 1,900 tested, 4% active;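 further: human MMP-2 activated beforehand with APMA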
Thrombin inh: counter-screen for RPN11 inhibitors: inhibition of bovine thrombin; shares compounds with Rpn11 inh; bovine thrombin cleavage of Ub4-pepOG, fluorescence polarization; inhibition, % at 20 µM; 1,900 tested, 13% active; AID 602333;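 active means mean inhibition at least 40% at 20 µM, or signal 3 deviations below plate average, so some actives read negative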;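 further: plate controls were thrombin with DMSO for no effect and buffer wells lacking thrombin for full effect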
Target sequence (P00735 whole entry, looked up): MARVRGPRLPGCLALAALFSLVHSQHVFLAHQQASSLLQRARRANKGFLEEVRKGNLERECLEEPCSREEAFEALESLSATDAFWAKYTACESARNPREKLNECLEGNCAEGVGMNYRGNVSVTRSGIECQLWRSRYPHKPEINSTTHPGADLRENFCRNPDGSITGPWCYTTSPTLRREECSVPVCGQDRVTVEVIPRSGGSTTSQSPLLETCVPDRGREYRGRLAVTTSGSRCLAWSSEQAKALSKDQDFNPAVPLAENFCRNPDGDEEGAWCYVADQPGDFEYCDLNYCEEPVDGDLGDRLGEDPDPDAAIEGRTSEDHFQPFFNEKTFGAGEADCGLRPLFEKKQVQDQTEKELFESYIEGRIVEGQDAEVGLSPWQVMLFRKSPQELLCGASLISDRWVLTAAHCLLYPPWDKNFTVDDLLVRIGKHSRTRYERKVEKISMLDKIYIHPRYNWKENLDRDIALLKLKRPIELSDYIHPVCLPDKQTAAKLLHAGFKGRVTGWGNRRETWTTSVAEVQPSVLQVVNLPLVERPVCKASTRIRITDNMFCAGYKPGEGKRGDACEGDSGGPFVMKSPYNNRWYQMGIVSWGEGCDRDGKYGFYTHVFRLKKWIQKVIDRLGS
An asterisk follows results filed as active; i = inactive; u = inconclusive; x = no result shown; + = active, no number. Unless noted, no stated cut-off is given here; in the data, active means inhibition above about 40%; inactive means the rest.

SMILES	HNF4A DNA FP	TPT1 inh	Myeloid diff 2	CSN deneddyl inh	Rpn11 inh	Rpn11 confirm	MMP-2 counter	Thrombin inh
COCC(C)NC(=O)CCSc1nc(-c2ccc(OC)cc2)cc(C(F)(F)F)n1 (stereo not drawn)	1.9	-1.2	i	1.9	85.8*	-14.0	-22.4	-28.1
COc1ccccc1NC(=O)C1=C(C)Nc2ncnn2C1c1cccs1 (stereo not drawn)	0.5	4.2	i	4.1	78.0*	-10.7	-6.0	-12.3
CCc1ccc(/C=C2\SC(=S)N(CCC(=O)N3CCN(C)CC3)C2=O)cc1	0.1	0.2	i	4.8	51.1*	70.0*	-52.7	54.1*
CC(NC(=O)Nc1ccc(O)cc1)(C(F)(F)F)C(F)(F)F	0.3	-7.5	i	-6.5	1.2	x	x	x
CCOC(=O)C1CCCN(C(=O)c2cc(F)ccc2C)CC1 (stereo not drawn)	-2.5	x	i	4.6	-4.4	x	x	x
O=C(O)CSc1ncnc2nc[nH]c12	3.9	2.0	i	0.7	167.5*	4.9	-25.9	-0.7
Brc1cccc(-c2nc3ccc(Br)cn3c2Cc2ccccc2)c1	23.6	x	i	11.3	44.0*	21.0	-24.0	-0.7
CCOC(=O)c1cnn(-c2ccccn2)c1N	-2.2	4.6	i	-0.5	1.1	x	x	x
COc1cccc(-c2cnc3c(NC(C)=O)cc(-c4ccc(S(C)(=O)=O)cc4)cn23)c1	1.7	x	i	8.6	4.3	x	x	x
CC(=O)N1CCc2cc(N=NC3=C(O)CCCC3=O)ccc21	43.4*	18.6	i	31.4	55.9*	51.3*	-7.0	21.8
O=C(NCCN1CCOCC1)/C(=C/c1ccc(Cl)cc1)NC(=O)c1ccccc1	4.0	-1.2	i	1.1	-1.3	x	x	x
CC1(C)CC(=O)C(C=NCC2CCN(C(=O)Cc3ccccc3)CC2)=C(O)C1	237.3	-2.2	i	-0.3	137.4*	93.1*	2.9	-8.4
O=C1CCC(c2ccc3c(c2)CCC3)=NN1	0.4	0.4	i	-0.9	-3.3	x	x	x
CC1=CN2C(=N)/C(=C/c3ccc(Sc4ccc(C)cc4)o3)C(=O)N=C2S1	7.2	17.4	i	-6.3	47.7*	34.4	-15.0	11.7
COC(=O)C[C@H]1C=C[C@H](NC(=O)Nc2ccccc2F)[C@@H](CO)O1	-1.2	x	i	0.1	x	x	x	x
CCN(CC)S(=O)(=O)c1ccc(C)c(C)c1	3.9	-2.6	i	4.5	-3.7	x	x	x
CCc1ccc2[nH]c(=O)c(C(c3nnnn3CC3CCCO3)N3CCN4CCCC4C3)cc2c1 (stereo not drawn)	12.4	10.1	i	-0.1	51.2*	18.2	10.9	5.5
O=C(Nc1ccc2oc(-c3ccncc3)nc2c1)c1ccc(Br)o1	1.5	-3.0	i	6.2	75.7*	-13.3	8.0	-23.9
CCCNC(=O)C1(C)CCCN(Cc2ccccc2C#N)C1 (stereo not drawn)	2.7	x	u	-0.9	0.0	x	x	x
Cc1cc(C(=O)N/N=C/c2ccc(-c3cccc(Cl)c3Cl)o2)n[nH]1	12.9	1.3	i	-2.6	58.9*	21.7	-34.3	-13.1
Cc1cccc(N=C2NC(=O)/C(=C\c3cccs3)S2)c1	-0.1	4.0	i	3.0	41.6*	-1.3	-39.9	-11.8
CC(=O)CSc1nsc(SCC(C)=O)c1C#N	4.6	11.2	i	15.2	45.9*	16.2	49.8*	15.2
CCCn1c(N)c(C(=O)CSc2nnc(-c3c[nH]c4ccccc34)n2C2CC2)c(=O)[nH]c1=O	2.3	x	i	-1.7	3.8	x	x	x
CCOC(=O)N1CCN(C(=O)c2nc3ccccc3s2)CC1	-35.4	-4.6	i	-2.0	110.6*	-10.3	-12.3	-5.7
NS(=O)(=O)c1ccc(N2CCN(C(=O)C3COc4ccccc4O3)CC2)nc1 (stereo not drawn)	-1.0	x	i	-2.5	0.5	x	x	x
SMILES	HNF4A DNA FP	TPT1 inh	Myeloid diff 2	CSN deneddyl inh	Rpn11 inh	Rpn11 confirm	MMP-2 counter	Thrombin inh
O=c1cc(-c2ccc(O)cc2)oc2c1ccc1ccccc12	5.1	x	i	16.0	44.9*	64.3*	-25.7	-12.7
COc1cc(/C=C2\C(=N)N3N=C(S(C)(=O)=O)SC3=NC2=O)ccc1OC(=O)c1ccco1	18.7	1.4	i	22.9	44.2*	5.4	-20.5	7.5
O=C(COc1ccc(Cl)cc1)Nc1cccc(S(=O)(=O)NC2=NCCCCC2)c1	-0.5	0.3	i	-2.0	-3.6	x	x	x
O=C(Nc1ccc2c3c(cccc13)CC2)c1cccc([N+](=O)[O-])c1	1.1	-6.0	i	-7.9	1.8	x	x	x
COc1ccc(C(=O)C(=O)N2CCC(c3ccccc3)CC2)cn1	0.3	x	i	-2.0	x	x	x	x
Cc1ccc(/C=C2\SC(=S)N(CCCC(=O)NNC(=O)c3ccccc3O)C2=O)cc1	9.7	2.9	i	3.7	42.0*	42.8*	-31.6	-21.8
C/C(=N\Nc1ccc([N+](=O)[O-])cc1)c1ccc(-n2nncc2C)cc1	21.0	24.0	i	44.5	61.5*	20.2	-0.3	-16.6
O=C(c1cccc(F)c1F)N1CCCc2ccccc21	0.7	3.4	i	-2.0	1.6	x	x	x
CCCC1=Nc2cc(C(=O)N3CCC(C(=O)OCC)CC3)ccc2Sc2ccccc21	0.1	-1.1	i	-4.4	3.7	x	x	x
CC(=O)C1=C(O)C2(C)c3c(O)c(C)c(O)c(C(C)=O)c3OC2CC1=O (stereo not drawn)	51.3*	x	i	16.4	53.6*	69.2*	11.6	90.7*
CCCCC(=O)N(Cc1ccc(F)cc1)C1CCS(=O)(=O)C1 (stereo not drawn)	0.6	-0.8	i	103.1	36.0*	-14.7	-22.5	-8.8
COc1cc(C=C2C(=O)OC(c3ccccc3)OC2=O)cc(Br)c1O (stereo not drawn)	-6.1	-7.0	i	-1.9	0.8	x	x	x
CCc1c(-c2cccc(OC)c2)ncn1Cc1cccc(-c2ccccc2)c1	-3.2	x	i	-3.2	x	x	x	x
COc1ccccc1-c1cccc([C@@H]2C[C@H]3[C@H](CON3C)CN2C(=O)C(C)(C)C)c1	0.8	x	i	-4.5	2.8	x	x	x
Cc1ccc(/C=C2\C(=N)N3N=C(CC(=O)N4CCOCC4)SC3=NC2=O)o1	-2.7	0.7	i	8.5	-4.7	x	x	x
COc1ccc(-c2csc(C(NC(C)=O)c3cccc(F)c3)n2)cc1 (stereo not drawn)	-3.9	x	i	-0.4	-2.3	x	x	x
O=c1c(Cl)c(N/N=C/c2ccc(Br)cc2)cnn1-c1ccccc1	11.7	-3.5	i	18.7	96.5*	46.6*	-26.3	12.9
O=C(NCCSCc1c(F)cccc1Cl)c1ccc(CN2CCOCC2)cc1	0.7	-1.1	i	2.5	-5.5	x	x	x
O=C(CSc1ccc([N+](=O)[O-])cc1)NNC(=O)c1ccccc1F	2.5	2.2	i	-1.6	-7.5	x	x	x
